For orientation: inhibition means the share of the control response that was lost under treatment. A word on the IC50: it is the point on the concentration scale where inhibition reaches its midpoint. Broadly, the Cmax is the peak of the concentration-time curve. Broadly, the half-life is the time in which the quantity being followed falls by half. Read a low half-life as rapid decline. A word on the AUC(0-t): it is the area under the concentration-time curve up to a stated or last time point. High values mean high exposure, low ones low exposure. The bioavailability is the share of a dose that reaches the circulation, judged against a reference dose that is usually intravenous. Higher therefore signals much systemic uptake.

The values that follow come from ChEMBL document CHEMBL5346889, “Discovery of 4-oxo-N-phenyl-1,4-dihydroquinoline-3-carboxamide derivatives as novel anti-inflammatory agents for the treatment of acute lung injury and sepsis” (Eur J Med Chem, 2023).

The source made the active and inactive calls. The rule behind the calls is not given here.

For data set [1], the system named is Mus musculus. Put plainly: Protection against LPS-induced sepsis in C57/BL6 mouse model assessed as reduction in periarterial lymphatic sheath thickening at 20 mg/kg, po preincubated with compound followed by LPS stimulation for 1 hr by H and E staining based analysis. Type of data set: functional, organism-based. In short, it runs like this: (§1)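 Mice given 20 mg/kg orally, then intraperitoneal LPS 20 mg/kg 1 h later; n = 12 per group. Kidney, liver, heart and spleen weighed; spleen sections H&E-stained for histology.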

For data set [2], the system named is THP-1. In words: Antiinflammatory activity in LPS-induced human THP-1 cells assessed as inhibition of LPS-induced IL-1 beta transcription preincubated for 0.5 hrs followed by LPS stimulation for 6 hrs by RT-qPCR method. Type of data set: functional, cell-based. Particulars: dose 5-10 µM, time 6.5 hrs. The procedure, abridged: (§2)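 J774A.1 or THP-1 cells pretreated 0.5 h at 10 or 5 μM, then LPS 0.5 μg/mL for 6 h. TRIzol RNA; IL-6, TNF-α and IL-1β transcripts by RT-qPCR, normalized to β-actin and control; 3 independent experiments, mean ± SEM.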
A general note: In qPCR the cycle at which signal appears reflects the starting amount.

The test system of data set [3] is THP-1. Put plainly: Antiinflammatory activity in LPS-induced human THP-1 cells assessed as inhibition of LPS-induced TNF-alpha release preincubated for 30 mins followed by LPS stimulation for 24 hrs by ELISA method. Type of data set: functional, cell-based. The procedure, abridged: (§3)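 THP-1 or LX-2 cells in DMEM with 10% FBS, 37 °C, 5% CO2. Pretreated 30 min at 10, 5, 2.5 or 1.25 μM, then LPS 0.5 μg/mL for 24 h. IL-6 and TNF-α in medium measured by ELISA, normalized to lysate total protein; mean ± SEM of 3 independent experiments.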

Data set [4] has as its system Mus musculus. Put plainly: Antiinflammatory activity in LPS-induced C57/BL6 mouse acute lung injury model assessed as decrease in IL-6 expression level at 20 mg/kg via oral gavage preincubated for 30 mins followed by LPS stimulation for 6 hrs by RT-qPCR method. In kind it is functional, organism-based. As to conditions: time 6.5 hrs. In short, it runs like this: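 Male C57BL/6 mice, six weeks old, n = 8 per group. Dosed 20 mg/kg orally 30 min before intratracheal LPS 5 mg/kg; dexamethasone 20 mg/kg as comparator. Lung tissue collected 6 h after LPS. RNA extracted with TRIzol; IL-6 and TNF-α transcripts by RT-qPCR, normalized to β-actin; n = 5 mice per group, mean ± SEM.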

Data set [5] concerns Mus musculus. In words: Antiinflammatory activity in LPS-induced C57/BL6 mouse acute lung injury model assessed as reduction in macrophage infiltration at 20 mg/kg via oral gavage preincubated for 30 mins followed by LPS stimulation for 6 hrs by immunohistochemical staining based analysis. In kind it is functional, organism-based. As to conditions: time 6.5 hrs. In short, it runs like this:
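Same ALI model: 20 mg/kg oral, intratracheal LPS 5 mg/kg 30 min later, lungs at 6 h. Paraffin sections given citrate (pH 6.5) antigen retrieval, 3% H2O2 and 5% BSA block, anti-F4/80 12 h at 4 °C, HRP secondary, DAB and hematoxylin; F4/80 positivity quantified; n = 5 per group.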

The subject of data set [6] is Mus musculus. Put plainly: Antiinflammatory activity in LPS-induced C57/BL6 mouse acute lung injury model assessed as decrease in IL-6 level in BALF at 20 mg/kg via oral gavage preincubated for 30 mins followed by LPS stimulation for 6 hrs by ELISA. As to conditions: time 6.5 hrs.
Data set [7] relates to J774.A1. In words: Antiinflammatory activity in LPS-induced mouse J774.A1 cells assessed as inhibition of LPS-induced IL-1 beta transcription preincubated for 0.5 hrs followed by LPS stimulation for 6 hrs by RT-qPCR method. In kind it is functional, cell-based. As to conditions: dose 5-10 µM, time 6.5 hrs. The procedure, abridged: as §2
The test system of data set [8] is Mus musculus. In words: Protection against LPS-induced sepsis in C57/BL6 mouse model assessed as reduction in demarcation between white and red pulp at 20 mg/kg, po preincubated with compound followed by LPS stimulation for 1 hr by H and E staining based analysis. Type of data set: functional, organism-based. In short, it runs like this: as §1
Data set [9] deals with J774.A1. Put plainly: Antiinflammatory activity in LPS-induced mouse J774.A1 cells assessed as inhibition of LPS-induced IL-6 release at 10 uM preincubated for 30 mins followed by LPS stimulation for 24 hrs by ELISA method. In kind it is functional. Particulars: time 24.5 hrs. In short, it runs like this:
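J774A.1 macrophages pretreated 30 min at 10 μM, then challenged with LPS 0.5 μg/mL for 24 h at 37 °C, 5% CO2. Medium IL-6 and TNF-α measured by ELISA, normalized to total lysate protein.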
On the technique in general: ELISA stands for enzyme-linked immunosorbent assay.

The test system of data set [10] is Mus musculus. In words: Protection against LPS-induced C57/BL6 mouse acute lung injury model assessed as reduction in number of neutrophils in BALF at 20 mg/kg via oral gavage preincubated for 30 mins followed by LPS stimulation for 6 hrs. In kind it is functional, organism-based. Particulars: time 6.5 hrs. In short, it runs like this: (§4)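 Mice dosed 20 mg/kg by gavage (dexamethasone 20 mg/kg comparator), intratracheal LPS 5 mg/kg 30 min later, killed at 6 h. Right upper lobe fixed in paraformaldehyde, H&E; lung wet/dry ratio; BALF protein, total cells and neutrophils counted; n = 5 mice per group, mean ± SEM.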

For data set [11], the system named is J774.A1. Put plainly: Inhibition of NF-kappaB pathway in LPS-induced mouse J774.A1 cells assessed as inhibition of p65 phosphorylation preincubated with compound for 2 hrs followed by LPS-stimulation and measured after 30 mins by Western blot analysis. Type of data set: cell-based. As to conditions: dose 5-10 µM, time 2.5 hrs. The procedure, abridged: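 J774A.1 cells preincubated with 10 or 5 μM or DMSO for 2 h, then LPS 0.5 μg/mL for 30 min. RIPA lysates run on 12.5% SDS-PAGE, transferred to PVDF, blocked with 5% milk; probed for IκB-α and p-p65, with GAPDH and p65 as loading controls; ECL detection; densitometry.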
For orientation: Immunoblotting shows a protein as a band on a membrane.

The test system of data set [12] is THP-1. Put plainly: Antiinflammatory activity in LPS-induced human THP-1 cells assessed as inhibition of LPS-induced IL-6 transcription preincubated for 0.5 hrs followed by LPS stimulation for 6 hrs by RT-qPCR method. In kind it is functional, cell-based. Particulars: dose 5-10 µM, time 6.5 hrs. In short, it runs like this: as §2
Data set [13] can be described thus: Cmax in rat at 1 mg/kg, iv. Particulars: in vivo. Also noted: dose 1 mg/kg, route iv. Type of data set: ADME, organism-based. In short, it runs like this: (§5)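 Rats dosed intravenously at 1 mg/kg or orally at 10 mg/kg; plasma pharmacokinetic parameters AUC(0-t), Tmax, T1/2, Cmax and oral bioavailability F derived from the two routes.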
Data set [14] deals with J774.A1. Put plainly: Inhibition of NF-kappaB pathway in LPS-induced mouse J774.A1 cells assessed as reduction in p65 nuclear translocation preincubated with compound for 2 hrs followed by LPS-stimulation and measured after 30 mins by Western blot analysis. Type of data set: cell-based. Particulars: time 2.5 hrs.
Data set [15] deals with Mus musculus. Put plainly: Protection against LPS-induced C57/BL6 mouse acute lung injury model assessed as improvement in alveolar wall thickening at 20 mg/kg via oral gavage preincubated for 30 mins followed by LPS stimulation for 6 hrs. Type of data set: functional, organism-based. As to conditions: time 6.5 hrs. In short, it runs like this: as §4
In data set [16] the test system is J774.A1. In words: Antiinflammatory activity in LPS-induced mouse J774.A1 cells assessed as inhibition of LPS-induced TNF-alpha transcription preincubated for 0.5 hrs followed by LPS stimulation for 6 hrs by RT-qPCR method. In kind it is functional, cell-based. Particulars: dose 5-10 µM, time 6.5 hrs. In short, it runs like this: as §2
A short description of data set [17]: Half life in rat at 1 mg/kg, iv. Type of data set: ADME, organism-based. Particulars: in vivo. In short, it runs like this: as §5
Data set [18] in a line: AUC (0 to t) in rat at 1 mg/kg, iv. Also noted: dose 1 mg/kg, route iv. In kind it is ADME, organism-based. Particulars: in vivo. The procedure, abridged:
as §5

For the next data set, the system named is LX-2. In words: Antiinflammatory activity in LPS-induced human LX2 cells assessed as inhibition of LPS-induced IL-6 release preincubated for 30 mins followed by LPS stimulation for 24 hrs by ELISA method. In kind it is functional, cell-based. In short, it runs like this:
as §3

The nature of data set [19]: Oral bioavailability in rat at 10 mg/kg. Type of data set: ADME, organism-based. Particulars: in vivo. In short, it runs like this: as §5
Data set [20] relates to Mus musculus. In words: Protection against LPS-induced sepsis in C57/BL6 mouse model assessed as reduction in spleen enlargement at 20 mg/kg, po preincubated with compound followed by LPS stimulation for 1 hr. Type of data set: functional, organism-based. The procedure, abridged:
as §1

In the case of `COc1cc2nccc(Oc3ccc(NC(=O)c4cn(-c5ccccc5)c5ccccc5c4=O)cc3)c2cc1OC`, the outcome in the data set with Mus musculus [1], with Mus musculus [4], in the data set with Mus musculus [5], in the data set on Mus musculus [6], in the data set with Mus musculus [8] and in the data set on Mus musculus [10] was Active. Moreover, the result in the data set with Mus musculus [15] and with Mus musculus [20] was Active. In addition, the inhibition entry in the data set on THP-1 [2], in the data set with J774.A1 [7], in the data set with J774.A1 [11], with THP-1 [12] and with J774.A1 [16] was “Dose-Dependent Effect” throughout. Also, the IC50 in the data set on THP-1 [3] turned out to be 1.67 µM; with LX-2 it was 2.62 µM. For the same molecule, the inhibition at 10 µM in the data set with J774.A1 [9] is 75%. In data set [13], this molecule came in with a Cmax of 1360 ng/mL. Besides, the inhibition entry in the data set on J774.A1 [14] was “Active”. The same molecule gave a half-life in [17] of 8.9 h. The molecule further displayed an AUC(0-t) in data set [18] of 6320 ng·h/mL. Moreover, in data set [19], the bioavailability was determined as 36.3%.
